Assays:
Plasmodium falciparum [1] = experiment: Resistance index, ratio of IC50 for chloroquine-resistant ring stage Plasmodium falciparum W2 to IC50 for chloroquine-sensitive ring stage Plasmodium falciparum 3D7; assay type: functional
Procedure, shortened: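 W2 IC50 divided by 3D7 IC50. Both were measured by 48 h YOYO-1 flow-cytometric growth assay on sorbitol-synchronised 1% ring-stage cultures in human erythrocytes at 37 C under 3% O2.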

Plasmodium falciparum [2] = experiment: Antiplasmodial activity against chloroquine-sensitive ring stage Plasmodium falciparum 3D7 infected in human red blood cells after 48 hrs; assay type: functional, organism-based; settings: 3D7, 48 h
[3] = Inhibition of Plasmodium falciparum falcipain 2
Nucleic Acid = experiment: Binding affinity to s(GATCCTAGGATC)2-DNA by fluorescence spectroscopy; assay type: nucleic-acid assay
Procedure, shortened: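 Buffer 0.01 M phosphate pH 7.4, 0.1 M NaCl, 25.0 C, 1 cm quartz cuvettes. Fluorescence: excitation 339 nm, emission 450–500 nm. Dilution-corrected intensity change fitted to single-site binding for Kd; Kass taken as 1/Kd.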

Heme = experiment: Binding affinity to heme by UV-visible titration
Procedure, shortened: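 Hematin monomer (FPIX-OH, 10 μM) in pH 5.5 HEPES-buffered 40% DMSO v/v at 25 C, titrated with ligand from 100 μM solution until above hematin concentration. Stirred 1 min per addition; spectra 230–500 nm, Soret change at 402 nm. Absorbance dilution-corrected, nonlinear fit for Kd; Kass calculated from Kd.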

Plasmodium falciparum [4] = experiment: Antiplasmodial activity against chloroquine-sensitive, mefloquine-resistant ring stage Plasmodium falciparum D6 infected in human red blood cells after 48 hrs; assay type: functional, organism-based; settings: D6, 48 h
[5] = Selectivity index, ratio of IC50 for african green monkey Vero cells to IC50 for chloroquine-resistant ring stage Plasmodium falciparum W2; assay type: toxicity, cell-based; settings: read-out: Ratio IC50
Procedure, shortened: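 Vero IC50 divided by W2 IC50. Vero: 15000 cells/well adhered overnight, then log dilutions from 30 mg/mL DMSO stock for 48 h. MTT 0.5 mg/mL final for 2 h at 37 C, formazan dissolved in 95% ethanol, A570 read against DMSO vehicle as 100% viability. W2: 48 h YOYO-1 flow-cytometric growth assay in human erythrocytes.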

Plasmodium falciparum [6] = experiment: Antiplasmodial activity against chloroquine-resistant ring stage Plasmodium falciparum W2 infected in human red blood cells after 48 hrs; assay type: functional, organism-based; settings: W2, 48 h
Plasmodium falciparum [7] = experiment: Antiplasmodial activity against chloroquine and pyrimethamine-resistant ring stage Plasmodium falciparum V1/S infected in human red blood cells after 48 hrs; assay type: functional, organism-based
[8] = Inhibition of Plasmodium falciparum falcipain 3
Vero = experiment: Cytotoxicity against african green monkey Vero cells after 48 hrs by MTT assay; assay type: cell-based; settings: Chlorocebus sabaeus
Procedure, shortened: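 Vero monkey kidney cells in DMEM with 10% FBS at 37 C, 7% CO2; seeded 15000 cells/well and adhered overnight. Log dilutions from 30 mg/mL DMSO stock, 48 h exposure. MTT at 0.5 mg/mL final for 2 h; formazan dissolved in 95% ethanol, read at 570 nm. Viability relative to DMSO-medium wells; IC50 from concentration–viability curve; doxorubicin as standard.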

| SMILES | Ratio IC50 (Plasmodium falciparum [1]) | IC50 (Plasmodium falciparum [2]) [nM] | IC50 [3] [nM] | Ka (Nucleic Acid) [×10⁶ /M] | Ka (Heme) [×10⁶ /M] | IC50 (Plasmodium falciparum [4]) [nM] | selectivity ratio [5] | IC50 (Plasmodium falciparum [6]) [nM] | IC50 (Plasmodium falciparum [7]) [nM] | IC50 [8] [nM] | IC50 (Vero) [nM] |
| --- | --- | --- | --- | --- | --- | --- | --- | --- | --- | --- | --- |
| CCN(CC)Cc1ccc(Nc2c3ccccc3[n+](C)c3c2[nH]c2ccccc23)cc1O.[Cl-] | 3.5 | 56 | 15200 | 0.8 | 0.075 | 24 | 17 | 52 | 15 | – | – |
| C[n+]1c2ccccc2c(NCCN)c2[nH]c3ccccc3c21.[Cl-] | 0.6 | 115 | 6300 | 0.85 | 0.127 | 107 | 678 | 89 | 156 | > 25000 | 60000 |
| CCN(CC)CCNc1c2ccccc2[n+](C)c2c1[nH]c1ccccc12.[Cl-] | 1.2 | 130 | > 50000 | 1.14 | 0.41 | 70 | 34 | – | 72 | – | – |
| C[n+]1c2ccccc2c(Nc2ccccc2)c2[nH]c3ccccc3c21.[Cl-] | 0.2 | 291 | 14000 | 0.51 | 0.155 | 154 | 2 | 265 | 128 | – | – |
| C[n+]1c2cc(Cl)ccc2c(NC2CCNCC2)c2[nH]c3ccccc3c21.[Cl-] | 0.9 | 65 | 5600 | 4.5 | 0.18 | 70 | 98 | 45 | 52 | – | – |
| CC(CN(C)C)Nc1c2ccccc2[n+](C)c2c1[nH]c1ccccc12.[Cl-] (stereo unspecified) | 0.9 | 202 | 8300 | 1.9 | 0.148 | 78 | 23 | 142 | 165 | 14000 | – |
| C[n+]1c2cc(Cl)ccc2c(NC2CCNCC2)c2[nH]c3cc(Cl)ccc3c21.[Cl-] | 1.4 | 31 | 4800 | 1.6 | 0.12 | 30 | 16 | 48 | 35 | – | – |
| CN(C)CCCNc1c2ccccc2[n+](C)c2c1[nH]c1ccccc12.[Cl-] | 0.4 | 24 | 34000 | 3 | 0.066 | 46 | 109 | 20 | 51 | > 50000 | – |
| CC(C)NCCCNc1c2ccccc2[n+](C)c2c1[nH]c1ccccc12.[Cl-] | 0.8 | 26.1 | > 25000 | 5 | 0.2 | 34 | 125 | – | 28 | – | – |
| CCN(CC)CCCCNc1c2ccccc2[n+](C)c2c1[nH]c1ccccc12.[Cl-] | 0.4 | 22.3 | – | 9 | 0.15 | 71 | 358 | 29 | 66 | – | 10000 |
| C[n+]1c2ccccc2c(Nc2cccnc2)c2[nH]c3ccccc3c21.[Cl-] | 0.6 | 247 | 9320 | 1 | 0.17 | 166 | 14 | 180 | 279 | – | – |
| C[n+]1c2ccccc2c(NC2CCN(Cc3ccccc3O)CC2)c2[nH]c3ccccc3c21.[Cl-] | 0.7 | 536 | 14800 | 0.6 | 0.108 | 185 | 10 | 276 | 418 | 43000 | – |
